Assay results: ChEMBL document CHEMBL1221324, “Synthesis and characterization of mitoQ and idebenone analogues as mediators of oxygen consumption in mitochondria” (2010)
Activity calls are given as the source filed them. No cut-off for these calls is given here.

Legend:
C2C12 = experiment: Inhibition of rotenone-induced blockade of mitochondrial complex 1 in mouse C2C12 cells assessed as increase of oxygen consumption at 10 uM after 2 hrs by fluorescence assay in presence of FCCP; assay type: cell-based
Summary of the method: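 C2C12 cells grown in DMEM with 10% FBS and 2 mM glutamine were trypsinized, resuspended in phenol red-free medium and pretreated with 25 nM rotenone. They were plated at 200,000 cells/well on an oxygen biosensor plate and given 10 μM compound with 5 μM FCCP. Fluorescence (ex 485/em 620 nm) was followed for 2 h. Rate is M/T, slope at 50% maximum over time to 50% maximum, in triplicate.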

CCRF-CEM [1] = experiment: Cytoprotective activity against diethyl maleate-induced cell death in human CEM cells assessed as cell viability at 0.1 uM treated 18 hrs before diethyl maleate challenge measured after 4 hrs by trypan blue assay; assay type: functional; conditions: read-out: Activity
Summary of the method: (§1)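 CEM leukemia cells grown in RPMI 1640 with 10% FBS and 1% penicillin-streptomycin; 5 × 10⁵ cells/well pretreated with compound for 18 h, then exposed to 5 mM diethyl maleate at 37 °C, 5% CO2 for 4 h. Viability by 0.4% trypan blue exclusion, as percent of control cells given neither DEM nor compound; mean ± SD, n=3.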

CCRF-CEM [2] = experiment: Cytoprotective activity against diethyl maleate-induced cell death in human CEM cells assessed as cell viability at 2.5 uM treated 18 hrs before diethyl maleate challenge measured after 4 hrs by trypan blue assay; assay type: functional; conditions: read-out: Activity; summary of the method: as §1
CCRF-CEM [3] = experiment: Cytoprotective activity against diethyl maleate-induced cell death in human CEM cells assessed as cell viability at 0.5 uM treated 18 hrs before diethyl maleate challenge measured after 4 hrs by trypan blue assay; assay type: functional; conditions: read-out: Activity; summary of the method: as §1

## COC1=C(OC)C(=O)C(CCC[P+](c2ccccc2)(c2ccccc2)c2ccccc2)=C(C)C1=O
C2C12
  Rescue of oxygen consumption (active/not active): Active

## COC1=C(C)C(=O)C(CCCCCCCCCCO)=C(C)C1=O
CCRF-CEM [1]
  viability at 0.1 µM: 22.9%
CCRF-CEM [2]
  viability at 2.5 µM: 82.3%
CCRF-CEM [3]
  viability at 0.5 µM: 74.7%

## COC1=C(OC)C(=O)C(CCCCCCCCCCO)=C(C)C1=O [IDEBENONE]
CCRF-CEM [1]
  viability at 0.1 µM: 24.6%
CCRF-CEM [2]
  viability at 2.5 µM: 86.2%
CCRF-CEM [3]
  viability at 0.5 µM: 35.8%

## COC1=C(OC)C(=O)C(CCCCCCCCCCCCCCC[P+](c2ccccc2)(c2ccccc2)c2ccccc2)=C(C)C1=O
C2C12
  Rescue of oxygen consumption (active/not active): inactive

## CC1=C(C)C(=O)C(CCCCCCCCCCO)=C(C)C1=O
CCRF-CEM [1]
  viability at 0.1 µM: 34.8%
CCRF-CEM [2]
  viability at 2.5 µM: 96.3%
CCRF-CEM [3]
  viability at 0.5 µM: 77.3%

## COC1=C(OC)C(=O)C(CCCCC[P+](c2ccccc2)(c2ccccc2)c2ccccc2)=C(C)C1=O
C2C12
  Rescue of oxygen consumption (active/not active): inactive

## COC1=C(OC)C(=O)C(CCCCCCCCCC[P+](c2ccccc2)(c2ccccc2)c2ccccc2)=C(C)C1=O
C2C12
  Rescue of oxygen consumption (active/not active): inactive

## COC1=C(C)C(=O)C(C)=C(CCCCCCCCCCO)C1=O
CCRF-CEM [1]
  viability at 0.1 µM: 8.27%
CCRF-CEM [2]
  viability at 2.5 µM: 77.1%
CCRF-CEM [3]
  viability at 0.5 µM: 21.2%
